In ChEMBL document CHEMBL4033664, “Synthesis of benzoxazole derivatives as interleukin-6 antagonists” (Bioorg Med Chem, 2017):
Activity calls are given as the source filed them. The calls are words filed in the database; no cut-off is given here.

Tests used:
[1] = biological target: Interleukin-6 (Homo sapiens) (UniProt P05231); assay: Inhibition of IL-6 signaling pathway in human HepG2 cells transfected with p-STAT3-Luc assessed as reduction in IL-6 induced STAT3 phosphorylation at 20 ug/ml preincubated for 1 hr followed by IL-6 induction measured after 10 mins by immunoblot analysis; format: cell-based
Chain of Interleukin-6 (Homo sapiens) (P05231 whole entry): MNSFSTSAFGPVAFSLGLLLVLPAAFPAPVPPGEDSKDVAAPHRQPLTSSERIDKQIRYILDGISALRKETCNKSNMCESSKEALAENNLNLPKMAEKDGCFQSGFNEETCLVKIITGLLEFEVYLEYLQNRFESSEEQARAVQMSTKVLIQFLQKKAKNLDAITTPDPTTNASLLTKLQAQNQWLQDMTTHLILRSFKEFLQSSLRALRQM
Outline: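 HepG2 cells were grown in MEM to 80% confluence and serum-starved for 6 h. They were treated with compound for 1 h, then with IL-6 (20 ng/ml) for 10 min. Lysates were run on SDS-PAGE and immunoblotted with anti-phospho-STAT3. Scanned band intensity was expressed relative to the IL-6-only band, set at 100%.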

[2] = Cytotoxicity against human HepG2 cells assessed as cell viability at 10 ug/ml after 48 hrs by MTT assay; format: cell-based; conditions: read-out: Activity
Outline: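 HepG2 cells in MEM with 10% FBS were exposed to compound at 1, 3, 10, 30 or 100 µg/ml for 48 h, then given MTT for 3 h. Formazan was dissolved in DMSO and OD read at 570 nm. Triplicates from three independent experiments, mean ± SE.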

Th17 = assay: Antiinflammatory activity in C57BL6 mouse CD4-positive T-effector Th17 cells assessed as suppression of IL-17 levels at 10 uM preincubated for 3 to 4 days followed by anti-CD3 stimulation for 24 hrs by ELISA; format: functional, cell-based
[3] = Proinflammatory activity in C57BL6 mouse CD4-positive T-effector Th1 cells assessed as increase in anti-CD3/IL-12-induced IL-2 levels at 10 uM preincubated for 3 to 4 days followed by anti-CD3 stimulation for 24 hrs by ELISA; format: ADME, cell-based; conditions: th1, 24 h
Outline: (§1)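 CD4+ T cells were isolated from C57BL6 mouse lymph node and spleen and primed with anti-CD3 (2 µg/ml) plus anti-CD28 (1 µg/ml) for 24 h. Compound (10 µM) was added with IL-12 (10 ng/ml) and anti-IL-4 (5 µg/ml), renewed every other day for 3-4 days, then cells were restimulated with anti-CD3 (1 µg/ml) for 24 h. Supernatant cytokine was measured by sandwich ELISA with peroxidase-streptavidin and OD read-out.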

[4] = Proinflammatory activity in C57BL6 mouse CD4-positive T-effector Th1 cells assessed as increase in anti-CD3/IL-12-induced IFNgamma levels at 10 uM preincubated for 3 to 4 days followed by anti-CD3 stimulation for 24 hrs by ELISA; format: ADME, cell-based; conditions: th1, 24 h; outline: as §1
TH2 cell [5] = assay: Antiinflammatory activity in C57BL6 mouse CD4-positive T-effector TH2 cells assessed as suppression of IL-4 levels at 10 uM preincubated for 3 to 4 days followed by anti-CD3 stimulation for 24 hrs by ELISA; format: functional, cell-based
Outline: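 Mouse C57BL6 lymph node and spleen CD4+ T cells were primed for 24 h with anti-CD3 (2 µg/ml) and anti-CD28 (1 µg/ml). Th2 polarization used IL-4 (10 ng/ml) and anti-IFN-γ (1 µg/ml) with compound at 10 µM, refreshed every other day for 3-4 days. Cells were restimulated with anti-CD3 (1 µg/ml) for 24 h, and supernatant IL-4 was measured by biotin/streptavidin-peroxidase sandwich ELISA.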

TH2 cell [6] = assay: Antiinflammatory activity in C57BL6 mouse CD4-positive T-effector TH2 cells assessed as suppression of IL-5 levels at 10 uM preincubated for 3 to 4 days followed by anti-CD3 stimulation for 24 hrs by ELISA; format: functional, cell-based
TH2 cell [7] = assay: Antiinflammatory activity in C57BL6 mouse CD4-positive T-effector TH2 cells assessed as suppression of IL-13 levels at 10 uM preincubated for 3 to 4 days followed by anti-CD3 stimulation for 24 hrs by ELISA; format: functional, cell-based
Th1 [8] = assay: Antiinflammatory activity in C57BL6 mouse CD4-positive T-effector Th1 cells assessed as suppression of anti-CD3/IL-12-induced IL-2 levels at 10 uM preincubated for 3 to 4 days followed by anti-CD3 stimulation for 24 hrs by ELISA; format: functional, cell-based; outline: as §1
Th1 [9] = assay: Antiinflammatory activity in C57BL6 mouse CD4-positive T-effector Th1 cells assessed as suppression of anti-CD3/IL-12-induced IFNgamma levels at 10 uM preincubated for 3 to 4 days followed by anti-CD3 stimulation for 24 hrs by ELISA; format: functional, cell-based; outline: as §1

Row | inhibition [1] [%] | SMILES | viability at 48 h, 10 ug/ml [2] [%] | also measured
1 | 61.7 | CCc1ccc(Nc2nc3cc(NC(=O)Cc4ccccc4)ccc3o2)cc1 |  | 
2 | 93.1 | CCc1ccc(Nc2nc3cc(NC(=O)c4ccccc4)ccc3o2)cc1 | 65.6 | 
3 | 84.6 | CCc1ccc(Nc2nc3cc(NC(=O)c4ccccc4Nc4cccc(C(F)(F)F)c4)ccc3o2)cc1 | 38.2 | 
4 | 65.6 | CCc1ccc(Nc2nc3cc(NC(=O)c4cc([N+](=O)[O-])ccc4Cl)ccc3o2)cc1 |  | 
5 | 86.5 | CCc1ccc(Nc2nc3cc(NC(=O)c4ccc(C(C)(C)C)cc4)ccc3o2)cc1 | 59.8 | 
6 | 26.2 | CCc1ccc(Nc2nc3cc(NC(=O)c4ccc(OC)c(OC)c4)ccc3o2)cc1 |  | 
7 | 58 | CCOc1ccccc1C(=O)Nc1ccc2oc(Nc3ccc(CC)cc3)nc2c1 |  | 
8 | 83.7 | CCc1ccc(Nc2nc3cc(NC(=O)c4cc(OC)c(OC)c(OC)c4)ccc3o2)cc1 | 16.4 | 
9 | 12.1 | CCc1ccc(Nc2nc3cc(NC(=O)c4ccc(Cl)cc4)ccc3o2)cc1 |  | Activity (Th17): inactive; Activity [3]: Toxic; Activity [4]: Toxic; Activity (TH2 cell [5]): inactive; Activity (TH2 cell [6]): inactive; Activity (TH2 cell [7]): inactive
10 | 63.3 | CCc1ccc(Nc2nc3cc(NC(=O)c4ccc(CC)cc4)ccc3o2)cc1 |  | 
11 | 97.5 | CCc1ccc(Nc2nc3cc(N)ccc3o2)cc1 | 70.8 | Activity (Th1 [8]): Active; Activity (Th1 [9]): Active; Activity (Th17): Active; Activity (TH2 cell [5]): Active; Activity (TH2 cell [6]): Active; Activity (TH2 cell [7]): Active
12 | 50.2 | CCc1ccc(Nc2nc3cc(NC(=O)c4cc(F)cc(C(F)(F)F)c4)ccc3o2)cc1 |  | 
13 | 20 | CCc1ccc(Nc2nc3cc(NC(=O)c4ccc([N+](=O)[O-])cc4Cl)ccc3o2)cc1 |  | 
14 | 91.7 | CCc1ccc(Nc2nc3cc(NC(=O)c4cccc(CCl)c4)ccc3o2)cc1 | 41.1 | 
15 | 57.2 | CCCCCCCc1ccc(C(=O)Nc2ccc3oc(Nc4ccc(CC)cc4)nc3c2)cc1 |  | 
16 | 69.3 | CCc1ccc(Nc2nc3cc(NC(=O)c4ccc(Cl)c(Cl)c4)ccc3o2)cc1 |  | 
